Experimental data as given in ChEMBL document CHEMBL3259591, “Three new cembranoid-type diterpenes from Red Sea soft coral Sarcophyton glaucum: isolation and antiproliferative activity against HepG2 cells” (Eur J Med Chem, 2014).

Experiments:
[1] = test system: HepG2; assay: Cytotoxicity against human HepG2 cells after 96 hrs by […]; assay type: functional, cell-based; details: HepG2, 96 h
Summary of the method: (§1)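 Cells seeded at 10 × 10^3/well and held 24 h at 37 °C, 5% CO2. Serum-free RPMI-1640 then added with sample at final 1000, 500, 200, 100, 50, 20, 10 µg/mL (DMSO ≤1% v/v). Incubated 96 h, then rinsed and fixed in 3.7% formaldehyde in saline for ≥20 min. IC50 taken as 50% loss of monolayer, from a straight-line fit of dose-response data.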

[2] = test system: MCF7; assay: Cytotoxicity against human MCF7 cells after 96 hrs by […]; assay type: functional, cell-based; details: MCF7, 96 h; summary of the method: as §1
[3] = test system: A549; assay: Cytotoxicity against human A549 cells after 96 hrs by […]; assay type: functional, cell-based; details: A549, 96 h; summary of the method: as §1
[4] = test system: PC-3; assay: Cytotoxicity against human PC3 cells after 96 hrs […]; assay type: functional, cell-based; details: PC-3, 96 h; summary of the method: as §1
[5] = test system: Vero; assay: Cytotoxicity against african green monkey Vero cells after 96 hrs […]; assay type: cell-based; details: chlorocebus sabaeus; summary of the method: as §1
[6] = test system: PC-3; assay: Cell cycle arrest in human PC3 cells assessed as reduction in cells at S-phase after 24 hrs by flow cytometry (reference value: 32.12 +/- 0.9%); assay type: functional; set-up: scale not given: the % may be the effect or the level left
[7] = test system: PC-3; assay: Cell cycle arrest in human PC3 cells assessed as increase in cells at G0/G1-phase after 24 hrs by flow cytometry (reference value: 49.80 +/- 0.6%); assay type: functional
[8] = test system: PC-3; assay: Induction of apoptosis in human PC3 cells assessed as increase in caspase-3 concentration by colorimetric assay relative to untreated control; assay type: functional
[9] = test system: PC-3; assay: Induction of apoptosis in human PC3 cells assessed as viable cells after 24 hrs using annexin V/propidium iodide double staining by flow cytometry (reference value: 99.60 %); assay type: functional
[10] = test system: PC-3; assay: Induction of apoptosis in human PC3 cells assessed as early apoptotic cells after 24 hrs using annexin V/propidium iodide double staining by flow cytometry (reference value: 0.00 %); assay type: functional
[11] = test system: PC-3; assay: Induction of apoptosis in human PC3 cells assessed as late apoptotic cells after 24 hrs using annexin V/propidium iodide double staining by flow cytometry (reference value: 0.03 %); assay type: functional
[12] = test system: PC-3; assay: Induction of apoptosis in human PC3 cells assessed as necrotic cells after 24 hrs using annexin V/propidium iodide double staining by flow cytometry (reference value: 0.640.36 %); assay type: functional
[13] = test system: HepG2; assay: Cell cycle arrest in human HepG2 cells assessed as increase in cells at G0/G1-phase after 24 hrs by flow cytometry (reference value: 44.74 +/- 0.6%); assay type: functional
[14] = test system: HepG2; assay: Cell cycle arrest in human HepG2 cells assessed as reduction in cells at S-phase after 24 hrs by flow cytometry (reference value: 43.65 +/- 1.1%); assay type: functional; set-up: scale not given: the % may be the effect or the level left
[15] = test system: HepG2; assay: Induction of apoptosis in human HepG2 cells assessed as increase in caspase-3 concentration by colorimetric assay relative to untreated control; assay type: functional
[16] = test system: HepG2; assay: Induction of apoptosis in human HepG2 cells assessed as viable cells after 24 hrs using annexin V/propidium iodide double staining by flow cytometry (reference value: 99.35 %); assay type: functional
[17] = test system: HepG2; assay: Induction of apoptosis in human HepG2 cells assessed as early apoptotic cells after 24 hrs using annexin V/propidium iodide double staining by flow cytometry (reference value: 0.00 %); assay type: functional
[18] = test system: HepG2; assay: Induction of apoptosis in human HepG2 cells assessed as late apoptotic cells after 24 hrs using annexin V/propidium iodide double staining by flow cytometry (reference value: 0.01 %); assay type: functional
[19] = test system: HepG2; assay: Induction of apoptosis in human HepG2 cells assessed as necrotic cells after 24 hrs using annexin V/propidium iodide double staining by flow cytometry (reference value: 0.64 %); assay type: functional

| Structure (SMILES) | IC50 [1] [µM] | IC50 [2] [µM] | IC50 [3] [µM] | IC50 [4] [µM] | Activity [5] | Activity [6] [%] | Activity [7] [%] | fold change (FC) [8] | Activity [9] [%] | Activity [10] [%] | Activity [11] [%] | Activity [12] [%] | Activity [13] [%] | Activity [14] [%] | fold change (FC) [15] | Activity [16] [%] | Activity [17] [%] | Activity [18] [%] | Activity [19] [%] |
| --- | --- | --- | --- | --- | --- | --- | --- | --- | --- | --- | --- | --- | --- | --- | --- | --- | --- | --- | --- |
| C=C1CC[C@@H]2[C@H]([C@@H]3[C@H](C)CC[C@H]13)C2(C)C | 20 | 20 | 98.4 | 9.3 | Non-toxic | 23.29 | 64.83 | 2.1 | 91.85 | 1.63 | 2.18 | 4.34 | – | – | – | – | – | – | – |
| C/C1=C/C2OC(C)(CCCC/C(C)=C\CC1)C(O)C2C(C)C (stereo not drawn) | 20 | – | 197 | 31.5 | Non-toxic | – | – | – | – | – | – | – | 53.57 | 8.33 | 2.6 | 93.61 | 1.22 | 2.18 | 2.99 |
| CC1=C2CC[C@@H]3O[C@]3(C)CC/C(C)=C/CC/C(C)=C/[C@@H]2OC1=O | 94 | 25 | 73.8 | 216 | Non-toxic | – | – | – | – | – | – | – | – | – | – | – | – | – | – |
| CC1=C2CC[C@H]3O[C@]3(C)CC/C(C)=C\CC/C(C)=C/[C@H]2OC1=O | 20 | 29 | 201 | 112 | Non-toxic | – | – | – | – | – | – | – | 51.9 | 7.11 | 2 | 93.93 | 1.23 | 1.76 | 3.08 |
| COc1cccc2c1C(=O)c1c(O)c3c(c(O)c1C2=O)C[C@@](O)(C(=O)CO)C[C@@H]3O[C@H]1C[C@H](N)[C@H](O)[C@H](C)O1 [DOXORUBICIN] | 0.48 | – | – | 0.5 | Non-toxic | – | – | – | – | – | – | – | – | – | – | – | – | – | – |
